S100A4 inh HTS: inhibitors of human S100A4 binding to myosin IIA peptide | inhibition, % at 10.7 µM | 0.14% of 360,000 active | P26447 | S100A4/TAMRA-MyoIIA peptide fluorescence polarization;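 active = mean inhibition of at least 70% across replicates, with every replicate also reaching that level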
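incubation = readout 5 min after mixing, signal stable up to 60 min | system = S100A4 monomer protein | buffer or medium = HEPES pH 7.2 with CaCl2, KCl, NaCl, DTT, Triton | benchmarks = neutral control DMSO, positive control TFP | also added = fluorescent myosin IIA peptide, 5 nM | compound dosing = one concentration per compound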
RAD52 inh: RAD52 (human) annealing inhibition. P43351. 0.46% of 360,000 active. recombinant RAD52 DNA annealing, FRET fluorescence. inhibition, % at 18.7 µM;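 active = every replicate showing at least 50% inhibition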
INS-1E GSIS act: primary screen for activators of insulin secretion dependent on glucose, INS-1E cells, GLuc reporter luminescence; INS-1E GLuc reporter insulin secretion, 2-3 h; 0.61% of 370,000 active; AID 743287; activation, % at 16.6 µM;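 active = lowest replicate activation of at least 40%, so every replicate reaches that level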
AF4-AF9 inh: blocks AF4 peptide binding to human AF9; P42568; AlphaScreen, biotin-AF4 peptide binding to FLAG-AF9; inhibition, % at 10 µM; 0.47% of 350,000 active; AID 651704;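 active = every replicate reaching a set inhibition limit, whatever the replicate mean, cut at about 25% in these data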
ERAP1 HTS inh: inhibitors of human ERAP1 aminopeptidase; inhibition, % at 10.7 µM; 0.15% of 340,000 active; recombinant ERAP1, Leu-AMC fluorescence, 60 min; Q9NZ08;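 active = mean replicate inhibition of at least 30%, or all replicates individually reaching that 30% level; inactive = mean below 30% and not every replicate reaching it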
Target sequence (Q9NZ08 whole entry, looked up): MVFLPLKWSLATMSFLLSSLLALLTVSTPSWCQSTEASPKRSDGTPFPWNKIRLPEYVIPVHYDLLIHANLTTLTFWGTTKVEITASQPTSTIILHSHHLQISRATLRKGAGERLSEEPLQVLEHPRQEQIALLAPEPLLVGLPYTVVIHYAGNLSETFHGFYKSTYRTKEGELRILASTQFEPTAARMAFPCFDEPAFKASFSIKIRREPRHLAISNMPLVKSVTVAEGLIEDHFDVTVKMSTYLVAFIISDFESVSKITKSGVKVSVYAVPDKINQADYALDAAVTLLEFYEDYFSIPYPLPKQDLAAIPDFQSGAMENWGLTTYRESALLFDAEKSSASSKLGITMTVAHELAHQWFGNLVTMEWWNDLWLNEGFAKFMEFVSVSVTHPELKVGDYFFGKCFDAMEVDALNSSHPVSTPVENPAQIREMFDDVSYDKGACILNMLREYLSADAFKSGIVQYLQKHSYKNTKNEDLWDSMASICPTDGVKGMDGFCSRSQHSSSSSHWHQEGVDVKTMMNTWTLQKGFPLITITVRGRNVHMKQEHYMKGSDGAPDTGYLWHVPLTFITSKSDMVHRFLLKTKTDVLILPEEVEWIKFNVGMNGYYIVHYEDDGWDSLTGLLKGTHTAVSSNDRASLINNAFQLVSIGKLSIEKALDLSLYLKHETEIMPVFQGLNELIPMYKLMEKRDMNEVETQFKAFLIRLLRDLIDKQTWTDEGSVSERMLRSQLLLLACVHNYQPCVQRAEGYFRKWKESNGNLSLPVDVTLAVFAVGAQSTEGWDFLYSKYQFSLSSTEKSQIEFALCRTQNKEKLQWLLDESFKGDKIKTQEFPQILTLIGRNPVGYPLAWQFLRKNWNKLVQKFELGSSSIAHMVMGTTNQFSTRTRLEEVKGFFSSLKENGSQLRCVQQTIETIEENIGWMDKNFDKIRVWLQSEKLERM
Hits are given with their value; ! = not active in a repeat. Hits are enriched below; roughly 1.5% of the tested compounds scored in any of these assays.

How did COc1ccc(NC(=O)N2[C@@H]3CNC[C@H]2C3c2ccc(-c3ccccc3C)cc2)cc1 (stereo not given in full) do in these assays?
S100A4 inh HTS: inactive; RAD52 inh: 64!; INS-1E GSIS act: inactive; AF4-AF9 inh: inactive; ERAP1 HTS inh: inactive

Results for CCN1CCN(c2ccc(S(=O)(=O)N3CCCCC3)cc2NC(=O)c2ccc([N+](=O)[O-])s2)CC1 ?
S100A4 inh HTS: inactive; RAD52 inh: inactive; INS-1E GSIS act: inactive; AF4-AF9 inh: 28.8; ERAP1 HTS inh: inactive

How did C[C@@H]1CCCCO[C@H](CN(C)S(=O)(=O)c2ccccc2)[C@H](C)CN([C@H](C)CO)C(=O)c2cc(NC(=O)Nc3ccccc3)ccc2O1 do in these assays?
S100A4 inh HTS: inactive; RAD52 inh: inactive; AF4-AF9 inh: inactive; ERAP1 HTS inh: inactive

Results for COc1ccc2c3c(n(C)c2c1)[C@H](CO)N(C(=O)c1ccccc1)CC31CCN(C(=O)c2ccccc2)CC1 ?
S100A4 inh HTS: 73; RAD52 inh: inactive; INS-1E GSIS act: inactive; AF4-AF9 inh: inactive; ERAP1 HTS inh: inactive

What do the screens show for `CC(=O)Nc1ccc2c(c1)C(=O)N(C)C[C@@H](C)[C@@H](CN(C)C(C)=O)O2`?
INS-1E GSIS act: inactive

What do the screens show for `CC(=O)Nc1ccc2c(c1)CC(=O)N(C)C[C@@H](C)[C@@H](CN(C)C(=O)OC(C)(C)C)O2`?
INS-1E GSIS act: inactive

Results for O=S(=O)(c1cccc(F)c1)N1CCN(Cc2cccc(OCCO)c2)CC1 ?
S100A4 inh HTS: inactive; RAD52 inh: inactive; AF4-AF9 inh: inactive; ERAP1 HTS inh: inactive

What do the screens show for `Cc1ccc(NC(=O)NCCN2CCCCC2)cc1Cl`?
S100A4 inh HTS: inactive; RAD52 inh: inactive; INS-1E GSIS act: inactive; AF4-AF9 inh: 26; ERAP1 HTS inh: inactive

Results for CO[C@@H]1CN(C)C(=O)c2ccc(NC(=O)Nc3ccc4c(c3)OCO4)cc2OC[C@@H](C)N(C)C[C@H]1C ?
INS-1E GSIS act: inactive

How did C=C(C)C1Cc2c(C)nn(-c3cccc4cccnc34)c2C1 (stereo not given) do in these assays?
S100A4 inh HTS: inactive; RAD52 inh: inactive; INS-1E GSIS act: 50.8; AF4-AF9 inh: inactive; ERAP1 HTS inh: inactive

Results for CCOC(=O)C1=C(c2ccccc2)NC(N)=NC1c1ccc(OCc2ccc(Cl)cc2)c(OC)c1 (stereo not given) ?
S100A4 inh HTS: inactive; RAD52 inh: inactive; INS-1E GSIS act: inactive; AF4-AF9 inh: 27; ERAP1 HTS inh: inactive

How did COc1ccc(NC(=O)Nc2ccc3c(c2)[C@@H]2C[C@H](CC(=O)N[C@@H](C)c4ccccc4)O[C@H](CO)[C@@H]2O3)cc1 do in these assays?
S100A4 inh HTS: inactive; RAD52 inh: inactive; INS-1E GSIS act: inactive; AF4-AF9 inh: inactive; ERAP1 HTS inh: inactive

What do the screens show for `C[C@@H]1CCCCO[C@@H](CN(C)Cc2ccccc2)[C@@H](C)CN([C@@H](C)CO)C(=O)c2cc(NS(=O)(=O)c3ccc(Cl)cc3)ccc2O1`?
S100A4 inh HTS: inactive; RAD52 inh: 58; INS-1E GSIS act: inactive; AF4-AF9 inh: inactive; ERAP1 HTS inh: inactive

Results for CC1(C)SC2c3ccccc3C(=O)N2[C@@H]1C(=O)NC1CCCC1 (stereo not given in full) ?
S100A4 inh HTS: inactive; RAD52 inh: inactive; INS-1E GSIS act: inactive; AF4-AF9 inh: inactive; ERAP1 HTS inh: inactive

What do the screens show for `O=C1CN(S(=O)(=O)c2ccccc2)C[C@H]2[C@@H](c3ccc(C#Cc4ccccc4)cc3)[C@H](CO)N12`?
S100A4 inh HTS: inactive; RAD52 inh: inactive; INS-1E GSIS act: inactive; AF4-AF9 inh: inactive

What do the screens show for `OC(c1ccccc1)(c1ccccc1)C1CCN(CCCOc2cccc(OC(F)(F)F)c2)CC1`?
S100A4 inh HTS: inactive; RAD52 inh: inactive; INS-1E GSIS act: 159.9; AF4-AF9 inh: inactive; ERAP1 HTS inh: inactive

Results for CCC(C)(C)c1ccc(OCCCC[n+]2ccc(C)cc2)c(C(C)(C)CC)c1 ?
INS-1E GSIS act: 559.6

Results for COc1cc(C2=NOC(C(=O)Nc3cccnc3)C2)cc(OC)c1OC (stereo not given) ?
S100A4 inh HTS: inactive; RAD52 inh: inactive; INS-1E GSIS act: inactive; AF4-AF9 inh: inactive; ERAP1 HTS inh: inactive

What do the screens show for `CN(C)CCCN(C(=O)COc1ccc(Cl)cc1)c1nc2cc3c(cc2s1)OCO3`?
S100A4 inh HTS: inactive; RAD52 inh: inactive; INS-1E GSIS act: inactive; AF4-AF9 inh: inactive; ERAP1 HTS inh: inactive

How did O=[N+]([O-])c1ccccc1CN1CCN(S(=O)(=O)Cc2ccccc2)CC1 do in these assays?
S100A4 inh HTS: 104.6; RAD52 inh: inactive; INS-1E GSIS act: inactive; AF4-AF9 inh: inactive; ERAP1 HTS inh: inactive

What do the screens show for `CCOC(=O)C(CC)(CC)C(=O)/C=C/c1ccc(Br)cc1`?
INS-1E GSIS act: 65.3

What do the screens show for `COc1ccc(NC(=O)N2CCCCN3[C@H](C2)[C@@H](c2ccc(-c4ccccc4F)cc2)[C@@H]3CO)cc1`?
S100A4 inh HTS: inactive; RAD52 inh: inactive; INS-1E GSIS act: inactive; AF4-AF9 inh: inactive; ERAP1 HTS inh: inactive

What do the screens show for `O=C(Oc1ccc2c(c1)OCO2)c1cc2c(s1)CCC2`?
INS-1E GSIS act: 46.3

What do the screens show for `C[C@H]1CCCCO[C@@H](CN(C)Cc2ccc(C(=O)O)cc2)[C@@H](C)CN([C@@H](C)CO)C(=O)c2cc(NS(=O)(=O)c3ccc(Cl)cc3)ccc2O1`?
S100A4 inh HTS: inactive; RAD52 inh: inactive; INS-1E GSIS act: inactive; AF4-AF9 inh: inactive; ERAP1 HTS inh: inactive

How did COc1ccc2c3c([nH]c2c1)[C@@H](CO)N(Cc1nccs1)CC31CCN(Cc2cccnc2)CC1 do in these assays?
S100A4 inh HTS: inactive; RAD52 inh: 60; INS-1E GSIS act: inactive; AF4-AF9 inh: inactive; ERAP1 HTS inh: inactive

What do the screens show for `CCCNC(=O)N1CC2(CCN(C(=O)C3CCC3)CC2)c2c([nH]c3cc(OC)ccc23)[C@@H]1CO`?
INS-1E GSIS act: inactive; AF4-AF9 inh: 44

How did Cc1ccc(-n2cc(CNCCn3nc(C)cc3C)c(-c3ccc(F)cc3)n2)cc1 do in these assays?
S100A4 inh HTS: inactive; RAD52 inh: inactive; INS-1E GSIS act: inactive; AF4-AF9 inh: inactive; ERAP1 HTS inh: inactive

How did CCCCC(=O)Nc1ccc(C(=O)NNC(=O)c2ccc(C)c(Br)c2)cc1 do in these assays?
INS-1E GSIS act: 63.8

Results for CCOC(=O)C1CCN(C2=NC(=O)/C(=C/c3ccc(OC)c(OC)c3)S2)CC1 ?
S100A4 inh HTS: inactive; RAD52 inh: inactive; INS-1E GSIS act: inactive; AF4-AF9 inh: inactive; ERAP1 HTS inh: inactive

Results for C[C@@H]1CN([C@@H](C)CO)C(=O)c2cccc(N(C)C)c2O[C@H]1CN(C)C(=O)Nc1ccc2c(c1)OCO2 ?
S100A4 inh HTS: inactive; RAD52 inh: inactive; INS-1E GSIS act: inactive; AF4-AF9 inh: inactive; ERAP1 HTS inh: inactive

Results for COc1ccc(OC)c(NC(=O)CN2C(=O)COc3ccc(S(=O)(=O)N4CCCC4)cc32)c1 ?
S100A4 inh HTS: inactive; RAD52 inh: inactive; INS-1E GSIS act: inactive; AF4-AF9 inh: 34.7; ERAP1 HTS inh: inactive

Results for Cc1onc(C(=O)N2CCN(C(c3ccccc3)c3ccccc3)CC2)c1[N+](=O)[O-] ?
S100A4 inh HTS: inactive; RAD52 inh: inactive; INS-1E GSIS act: inactive; AF4-AF9 inh: inactive; ERAP1 HTS inh: inactive

What do the screens show for `CCCCC[C@@H](/C=C/C1C(=O)C=C[C@H]1C/C=C\CCCC(=O)OC)OC(C)=O` (stereo not given in full)?
S100A4 inh HTS: inactive; RAD52 inh: inactive; INS-1E GSIS act: 46; AF4-AF9 inh: inactive; ERAP1 HTS inh: inactive

Results for CCCNC(=O)N1CC2(CCN(C(=O)COC)CC2)c2c(n(C)c3cc(OC)ccc23)[C@H]1CO ?
INS-1E GSIS act: inactive

What do the screens show for `CCCN1C[C@H](C)[C@H](OC)CN(C)C(=O)c2ccc(NC(=O)c3cccc(F)c3)cc2OC[C@H]1C`?
S100A4 inh HTS: inactive; RAD52 inh: inactive; INS-1E GSIS act: inactive; AF4-AF9 inh: 39; ERAP1 HTS inh: inactive

How did COCCNc1nc(Oc2cncc(Cl)c2)c2sccc2n1 do in these assays?
S100A4 inh HTS: inactive; RAD52 inh: inactive; INS-1E GSIS act: 55; AF4-AF9 inh: inactive; ERAP1 HTS inh: inactive

Source: PubChem
